The subject of series [1] is Mus musculus. The experiment in a line: Activation of AMPK in nude mouse xenografted with human SW620 cells assessed as increase in AMPK phosphorylation at 50 mg/kg, ip QD for 32 consecutive days by Western blot analysis. The class given is functional, organism-based. In short, it runs like this: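 Nude mice carried subcutaneous SW620 xenografts (2×10^6 cells, right flank). Dosing began once mean tumor volume reached 100–200 mm³: 50 mg/kg ip once daily for 32 days, vehicle 10% DMSO/10% Kolliphor/80% saline. Tumors taken at day 32 and lysed in RIPA with protease inhibitors. Western blot with 20 µL of 2 mg/mL lysate on 7.5% SDS-PAGE, probed for pAMPK/AMPK or pACC/ACC, ECL detection.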
In general terms: In xenograft studies the graft and the host belong to different species.

Series [2] concerns the target High affinity nerve growth factor receptor (Homo sapiens) (UniProt P04629). The experiment in a line: Inhibition of NTRK1 (unknown origin) at 1000 nM relative to control. An outline of the steps: (§1)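 Single-concentration screen at 1000 nM against a 273-kinase panel, reported as percent inhibition.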
Series [3] has as its system HT-29. The experiment in a line: Inhibition of colony formation in human HT-29 cells incubated for 14 days by crystal violet staining based assay. The class given is functional, cell-based. In short, it runs like this:
(§2)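 SW480, SW620 or HT29 cells seeded at 300/well in 3 mL medium in 6-well plates with a concentration series of compound. After 14 days, fixed in 4% formaldehyde and stained with 0.5% crystal violet in 25% aqueous MeOH; colonies photographed.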

For series [4], the system named is SW-620. As to the kind of experiment: Induction of apoptosis in human SW620 cells assessed as necrotic cells level at 1 uM incubated for 48 hrs by AAD-7 and FITC-annexin-V staining based flow cytometry (reference value: 0.027%). The class given is functional. A general note: A flow cytometer gives signals particle by particle.
Series [5] has as its system HT-29. The experiment in a line: Induction of apoptosis in human HT-29 cells incubated for 48 hrs by AAD-7 and FITC-annexin-V staining based flow cytometry. The class given is functional, cell-based.
For series [6], the system named is SW-620. The experiment in a line: Induction of apoptosis in human SW620 cells assessed as early apoptotic cells level at 10 uM incubated for 48 hrs by AAD-7 and FITC-annexin-V staining based flow cytometry (reference value: 18.6%). The class given is functional.
The target in series [7] is Glycogen synthase kinase-3 alpha (Homo sapiens) (UniProt P49840). The experiment in a line: Inhibition of GSK3A (unknown origin) at 1000 nM relative to control. In short, it runs like this:
as §1

Series [8] deals with SW-620. As to the kind of experiment: Antitumor activity against human SW620 cells xenografted in nude mouse assessed as reduction in tumor weight at 50 mg/kg, ip QD for 32 consecutive days. The class given is functional, organism-based. In short, it runs like this:
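Six-week-old nude mice injected subcutaneously with 2×10^6 SW620 cells. Randomised at mean tumor volume 100–200 mm³ (n=6/group). Given 10 or 50 mg/kg ip daily for 32 consecutive days; vehicle 10% DMSO, 10% Kolliphor, 80% saline. Tumor volume measured every other day. Tumors weighed after euthanasia at day 32. t test against vehicle.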

For a further series, the species on record is Homo sapiens. As to the kind of experiment: Inhibition of Wnt/beta-Catenin signaling (unknown origin) expressed in recombinant human Wnt-3a-induced Wnt-HEK293 cells assessed as increase in beta-catenin degradation at 1 uM by Western blot analysis. The class given is cell-based. (Immunoblotting shows a protein as a band on a membrane.)
Series [9] is described as follows: Oral bioavailability in C57BL/6J mouse at 5 mg/kg by UPLC-MS analysis. The class given is ADME, organism-based. The note with it: in vivo. In short, it runs like this: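 Male C57BL/6J mice, 2–3 months old, 23–26 g. Single 5 mg/kg dose in 5% Kolliphor in saline, IV (n = 3) or oral gavage (n = 5). Tail-vein blood taken at 0.25, 0.5, 1, 4, 8 and 12 h and centrifuged to plasma. Analysed by LC-MS/MS (QTRAP 4000, C18 column); parameters from non-compartmental analysis.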

In the next series the test system is HEK293. As to the kind of experiment: Induction of Axin-1 protein expression in recombinant human Wnt-3a-induced Wnt-HEK293 cells at 1 uM by Western blot analysis. The class given is functional, cell-based.
For series [10], the system named is SW-620. As to the kind of experiment: Induction of apoptosis in human SW620 cells assessed as late apoptotic cells level at 3 uM incubated for 48 hrs by AAD-7 and FITC-annexin-V staining based flow cytometry (reference value: 7.6%). The class given is functional.
In a further series the test system is SW480. The experiment in a line: Induction of apoptosis in human SW480 cells incubated for 48 hrs by AAD-7 and FITC-annexin-V staining based flow cytometry. The class given is functional, cell-based.
Series [11] has as its target Ribosomal protein S6 kinase alpha-3 (Homo sapiens) (UniProt P51812). The experiment in a line: Inhibition of RPS6KA3 (unknown origin) at 1000 nM relative to control. In short, it runs like this: as §1
Series [12] is described as follows: Cmax in C57BL/6J mouse at 5 mg/kg, po by UPLC-MS analysis. The class given is ADME, organism-based. More on the design: dose 5 mg/kg, route oral. The note with it: in vivo. An outline of the steps:
(§3)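 Male C57BL/6J mice, 2-3 months, 23-26 g. Single 5 mg/kg dose in 5% Kolliphor in saline, given iv (n=3) or by oral gavage (n=5). Tail-vein blood taken at 0.25, 0.5, 1, 4, 8 and 12 h and spun to plasma. Plasma analysed by LC-MS/MS on a triple quadrupole with a C18 column. Parameters from non-compartmental analysis.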

For series [13], the target named is Protein kinase C theta type (Homo sapiens) (UniProt Q04759). As to the kind of experiment: Inhibition of PRKCQ (unknown origin) at 1000 nM relative to control. An outline of the steps:
as §1

For series [14], the system named is SW-620. The experiment in a line: Inhibition of colony formation in human SW620 cells incubated for 14 days by crystal violet staining based assay. The class given is functional, cell-based. In short, it runs like this: as §2
Series [15] concerns SW-620. The experiment in a line: Induction of apoptosis in human SW620 cells assessed as late apoptotic cells level at 1 uM incubated for 48 hrs by AAD-7 and FITC-annexin-V staining based flow cytometry (reference value: 7.6%). The class given is functional.
For series [16], the target named is AMP-activated protein kinase, AMPK (Homo sapiens) (UniProt P54646+O43741+P54619+Q9UGJ0+Q9Y478+Q13131+Q9UGI9). The experiment in a line: Activation of AMPK in HEK293 cells with Axin-1 knockdown assessed as increase in AMPK phosphorylation at T172 residue at 10 uM incubated for 24 hrs by Western blot analysis. The class given is cell-based.
The nature of series [17]: Half life in C57BL/6J mouse at 5 mg/kg, iv by UPLC-MS analysis. The class given is ADME, organism-based. The note with it: in vivo. An outline of the steps:
as §3

A short description of series [18]: Inhibition of Wnt/beta-Catenin signaling (unknown origin) expressed in recombinant human Wnt-3a-induced Wnt-HEK293 cells incubated for 24 hrs by luciferase reporter gene assay. The class given is cell-based. An outline of the steps:
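Stably transfected Wnt-HEK293 cells, 2000/well in DMEM + 10% FBS, incubated overnight at 37 °C. Compounds pin-transferred, then recombinant human Wnt-3a added (200 ng/mL stock); unstimulated control wells received medium. After 24 h at 37 °C, ONE-Glo luminescence read after 30 min at room temperature; CellTiter-Fluor viability read in parallel. IC50 reported as mean ± SD of three independent experiments.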

The test system of series [19] is Mus musculus. The experiment in a line: Inhibition of Wnt/beta-Catenin signaling in nude mouse xenografted with human SW620 cells assessed as reduction in MMP7 mRNA expression at 50 mg/kg, ip QD for 32 consecutive days by RT-PCR analysis. The note with it: in vivo. The class given is organism-based. An outline of the steps: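 Six-week-old nude mice implanted subcutaneously in the right flank with 2×10^6 SW620 cells. Randomized at mean tumor volume 100–200 mm³, n = 6/group. Dosed IP once daily for 32 days at 10 or 50 mg/kg, or vehicle (10% DMSO, 10% Kolliphor, 80% saline). Tumors collected at day 32; Axin-2, MMP-7 and S100A4 expression measured by RT-PCR.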

Calls of active or inactive are those of the source. The calls are words filed in the database; no cut-off is given here.

The record followed here is ChEMBL document CHEMBL4414663, “Pyrazole-4-Carboxamide (YW2065): A Therapeutic Candidate for Colorectal Cancer via Dual Activities of Wnt/β-Catenin Signaling Inhibition and AMP-Activated Protein Kinase (AMPK) Activation” (J Med Chem, 2019).

Sequence of Protein kinase C theta type (Homo sapiens) (Q04759 whole entry, looked up): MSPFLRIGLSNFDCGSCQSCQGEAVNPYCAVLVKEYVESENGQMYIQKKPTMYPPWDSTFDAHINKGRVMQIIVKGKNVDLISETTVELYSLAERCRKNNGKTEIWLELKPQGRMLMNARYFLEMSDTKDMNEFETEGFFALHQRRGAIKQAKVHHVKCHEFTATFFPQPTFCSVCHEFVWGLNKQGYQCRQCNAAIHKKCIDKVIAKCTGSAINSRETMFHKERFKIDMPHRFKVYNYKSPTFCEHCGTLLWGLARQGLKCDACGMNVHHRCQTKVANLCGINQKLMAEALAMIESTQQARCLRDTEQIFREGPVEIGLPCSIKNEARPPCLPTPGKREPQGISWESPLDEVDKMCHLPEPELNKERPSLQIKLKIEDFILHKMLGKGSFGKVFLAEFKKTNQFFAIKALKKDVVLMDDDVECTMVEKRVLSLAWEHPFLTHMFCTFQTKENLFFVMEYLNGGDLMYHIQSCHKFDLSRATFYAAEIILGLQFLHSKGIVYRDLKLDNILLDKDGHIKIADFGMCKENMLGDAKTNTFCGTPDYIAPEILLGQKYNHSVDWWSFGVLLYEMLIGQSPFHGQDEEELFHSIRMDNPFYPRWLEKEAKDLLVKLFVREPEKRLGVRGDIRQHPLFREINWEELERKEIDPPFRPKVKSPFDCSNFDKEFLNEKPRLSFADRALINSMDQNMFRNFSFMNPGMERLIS
Sequence of Glycogen synthase kinase-3 alpha (Homo sapiens) (P49840 2-483 limits assumed): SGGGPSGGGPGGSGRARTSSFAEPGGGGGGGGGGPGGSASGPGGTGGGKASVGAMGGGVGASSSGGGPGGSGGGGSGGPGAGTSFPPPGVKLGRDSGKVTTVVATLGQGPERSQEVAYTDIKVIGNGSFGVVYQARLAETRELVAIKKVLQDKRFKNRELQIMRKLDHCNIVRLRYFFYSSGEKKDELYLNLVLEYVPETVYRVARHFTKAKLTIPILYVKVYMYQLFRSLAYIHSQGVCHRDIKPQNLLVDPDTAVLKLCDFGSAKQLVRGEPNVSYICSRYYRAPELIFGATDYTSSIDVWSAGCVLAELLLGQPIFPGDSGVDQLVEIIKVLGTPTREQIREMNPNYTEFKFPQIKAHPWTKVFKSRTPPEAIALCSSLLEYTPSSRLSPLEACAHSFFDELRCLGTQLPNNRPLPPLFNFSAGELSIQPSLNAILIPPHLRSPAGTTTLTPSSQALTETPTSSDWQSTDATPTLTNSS
Sequence of Ribosomal protein S6 kinase alpha-3 (Homo sapiens) (P51812 whole entry): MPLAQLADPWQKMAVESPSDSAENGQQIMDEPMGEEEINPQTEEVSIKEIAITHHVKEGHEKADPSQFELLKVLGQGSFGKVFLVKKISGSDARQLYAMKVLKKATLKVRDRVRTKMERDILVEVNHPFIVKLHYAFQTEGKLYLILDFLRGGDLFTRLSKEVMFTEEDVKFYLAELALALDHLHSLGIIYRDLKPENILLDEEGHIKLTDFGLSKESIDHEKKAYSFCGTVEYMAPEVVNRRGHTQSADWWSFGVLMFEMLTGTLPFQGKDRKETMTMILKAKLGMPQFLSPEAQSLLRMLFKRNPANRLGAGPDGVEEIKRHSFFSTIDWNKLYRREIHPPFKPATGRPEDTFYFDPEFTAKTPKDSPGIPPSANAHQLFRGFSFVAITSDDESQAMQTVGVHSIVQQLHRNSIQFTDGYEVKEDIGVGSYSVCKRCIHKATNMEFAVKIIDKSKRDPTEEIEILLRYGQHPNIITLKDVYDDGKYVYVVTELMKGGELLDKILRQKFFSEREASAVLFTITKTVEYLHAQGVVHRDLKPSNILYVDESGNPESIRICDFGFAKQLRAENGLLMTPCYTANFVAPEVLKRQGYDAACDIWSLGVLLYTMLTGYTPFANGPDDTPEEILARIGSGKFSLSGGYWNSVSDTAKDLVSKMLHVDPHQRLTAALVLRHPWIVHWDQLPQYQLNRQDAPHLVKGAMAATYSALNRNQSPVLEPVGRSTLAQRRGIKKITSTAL
Sequence of High affinity nerve growth factor receptor (Homo sapiens) (P04629 33-796 limits assumed): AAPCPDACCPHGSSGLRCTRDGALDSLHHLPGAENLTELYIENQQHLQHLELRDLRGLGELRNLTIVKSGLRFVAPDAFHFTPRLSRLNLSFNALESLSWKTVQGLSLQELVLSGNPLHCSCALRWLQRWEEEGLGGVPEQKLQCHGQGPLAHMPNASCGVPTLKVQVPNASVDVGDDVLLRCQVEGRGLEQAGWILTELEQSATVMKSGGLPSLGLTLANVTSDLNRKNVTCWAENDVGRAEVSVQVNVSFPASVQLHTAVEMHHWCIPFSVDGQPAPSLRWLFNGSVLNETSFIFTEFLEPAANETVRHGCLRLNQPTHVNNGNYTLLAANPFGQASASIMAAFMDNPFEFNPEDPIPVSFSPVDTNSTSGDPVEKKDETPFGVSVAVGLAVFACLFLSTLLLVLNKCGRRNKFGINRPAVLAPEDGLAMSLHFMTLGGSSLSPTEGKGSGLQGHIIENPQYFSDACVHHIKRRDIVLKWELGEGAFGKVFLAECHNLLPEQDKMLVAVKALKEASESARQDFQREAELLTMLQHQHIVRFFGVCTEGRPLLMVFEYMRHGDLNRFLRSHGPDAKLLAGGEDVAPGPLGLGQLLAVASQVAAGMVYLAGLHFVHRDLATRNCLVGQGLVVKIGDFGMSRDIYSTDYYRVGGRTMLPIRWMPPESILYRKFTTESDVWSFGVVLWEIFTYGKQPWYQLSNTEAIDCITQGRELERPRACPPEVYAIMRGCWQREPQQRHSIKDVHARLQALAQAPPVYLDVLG

With `Cc1c(C(=O)Nc2ccc3ccccc3n2)cnn1-c1ccccc1Br`, the result with Mus musculus [1], in the series on SW-620 [8] and with HEK293 was Active. Further, the inhibition entry (in series [2]; in [7]; in the series listed under Homo sapiens; in series [13]) was “Active” each time. The inhibition entry in the series on HT-29 [3] is “Dose-dependent effect”; in series [11] it was 39%; with SW-620 [14] it was “Dose-dependent effect”. Also, the Activity in the series with SW-620 [4] was 0%; in the series on HT-29 [5], “Dose-dependent effect”; in the series with SW-620 [6] it was 57.9%; in the series with SW-620 [10], 19.2%; in the series with SW480 it was “Dose-dependent effect”; in the series on SW-620 [15] it was 9.43%. The bioavailability in series [9] turned out to be 22.9%. This compound yielded a Cmax in series [12] of 5200 ng/mL. The result in series [16] was inactive. The same compound gave a half-life in [17] of 3.1 h. Further, in series [18], the IC50 was found to be 2.3 nM. The “inhibition (INH)” value in the series on Mus musculus [19] was “Active”.

The inhibition is the share of the control response that was lost under treatment. For orientation: bioavailability means the share of a dose that reaches the circulation, judged against a reference dose that is usually intravenous. Broadly, the Cmax is the maximum level reached in the sampled fluid or tissue. The half-life is the time in which the quantity being followed falls by half. Usually IC50 stands for the concentration that gives 50% inhibition.
